Data published in ChEMBL document CHEMBL4715780, “Biological evaluation of tetracationic compounds based on two 1,4-diazabicyclo[2.2.2]octane moieties connected by different linkers” (Bioorg Med Chem, 2016).

Columns and labels:
Pseudomonas aeruginosa [1] = test: Bactericidal activity against Pseudomonas aeruginosa ATCC 9027 assessed as colony forming unit at 5 ug/ml measured at 6 hrs by time kill assay (reference value: 10^8 CFU/ml); type: functional; settings: dose 5 µg/ml
Procedure, shortened: (§1)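 Overnight Pseudomonas aeruginosa culture adjusted in Mueller–Hinton broth to about 2.5 × 10⁵ CFU/mL. Compound added at 2.5, 5 or 10 µg/mL, then incubated at 37 °C with shaking (580 rpm) for 22 h. Viable colonies counted on plates at 2, 4, 6, 8 and 22 h. Quantification limit 100 CFU/mL; triplicate.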

Pseudomonas aeruginosa [2] = test: Bactericidal activity against Pseudomonas aeruginosa ATCC 9027 assessed as reduction in colony forming unit at 5 ug/ml measured at 2 hrs by time kill assay relative to control; type: functional; parameters: scale not given: the % may be the effect or the level left; settings: dose 5 µg/ml; procedure, shortened: as §1
Pseudomonas aeruginosa [3] = test: Bactericidal activity against Pseudomonas aeruginosa ATCC 9027 assessed as reduction in colony forming unit at 10 ug/ml measured at 6 hrs by time kill assay relative to control; type: functional; parameters: scale not given: the % may be the effect or the level left; settings: dose 10 µg/ml; procedure, shortened: as §1
Pseudomonas aeruginosa [4] = test: Bactericidal activity against Pseudomonas aeruginosa ATCC 9027 assessed as reduction in colony forming unit at 10 ug/ml measured at 8 hrs by time kill assay relative to control; type: functional; parameters: scale not given: the % may be the effect or the level left; settings: dose 10 µg/ml; procedure, shortened: as §1
Pseudomonas aeruginosa [5] = test: Bactericidal activity against Pseudomonas aeruginosa ATCC 9027 assessed as colony forming unit at 10 ug/ml measured at 4 hrs by time kill assay (reference value: 1.2 x 10^7 CFU/ml); type: functional; settings: dose 10 µg/ml; procedure, shortened: as §1
Enterococcus faecalis = test: Antibacterial activity against Enterococcus faecalis ATCC 51299 assessed as bacterial growth inhibition by CLSI protocol based serial microdilution method; type: functional
Pseudomonas aeruginosa [6] = test: Bactericidal activity against Pseudomonas aeruginosa ATCC 9027 assessed as colony forming unit at 5 ug/ml measured at 4 hrs by time kill assay (reference value: 1.2 x 10^7 CFU/ml); type: functional; settings: dose 5 µg/ml; procedure, shortened: as §1
Pseudomonas aeruginosa [7] = test: Bactericidal activity against Pseudomonas aeruginosa ATCC 9027 assessed as reduction in colony forming unit at 5 ug/ml measured at 4 hrs by time kill assay relative to control; type: functional; parameters: scale not given: the % may be the effect or the level left; settings: dose 5 µg/ml; procedure, shortened: as §1
[8] = Selectivity index, ratio of CC50 for HEK293T cells assessed as reduction in cell viability measured after 24 hrs by MTT assay to MIC for Proteus vulgaris ATCC 6380 assessed as bacterial growth inhibition by CLSI protocol based serial microdilution method; type: toxicity; settings: human, read-out: Selectivity Index
Staphylococcus aureus [9] = test: Antibacterial activity against methicillin-resistant Staphylococcus aureus CEMTC 1695 assessed as concentration required to inhibit visible growth by CLSI protocol based serial microdilution method; type: functional
Staphylococcus aureus [10] = test: Antibacterial activity against methicillin-resistant Staphylococcus aureus CEMTC 1850 assessed as concentration required to inhibit visible growth by CLSI protocol based serial microdilution method; type: functional
Pseudomonas aeruginosa [11] = test: Bactericidal activity against Pseudomonas aeruginosa ATCC 9027 assessed as colony forming unit at 10 ug/ml measured at 8 hrs by time kill assay (reference value: 2.7 x 10^8 CFU/ml); type: functional; settings: dose 10 µg/ml; procedure, shortened: as §1
[12] = Selectivity index, ratio of CC50 for HEK293T cells assessed as reduction in cell viability measured after 24 hrs by MTT assay to MIC for Staphylococcus aureus ATCC 25923 assessed as bacterial growth inhibition by CLSI protocol based serial microdilution method; type: toxicity; settings: human, read-out: Selectivity Index
Pseudomonas aeruginosa [13] = test: Bactericidal activity against Pseudomonas aeruginosa ATCC 9027 assessed as colony forming unit at 10 ug/ml measured at 6 hrs by time kill assay (reference value: 10^8 CFU/ml); type: functional; settings: dose 10 µg/ml; procedure, shortened: as §1
Pseudomonas aeruginosa [14] = test: Bactericidal activity against Pseudomonas aeruginosa ATCC 9027 assessed as reduction in colony forming unit at 2.5 ug/ml measured at 22 hrs by time kill assay relative to control; type: functional; parameters: scale not given: the % may be the effect or the level left; settings: dose 2.5 µg/ml; procedure, shortened: as §1
Pseudomonas aeruginosa [15] = test: Bactericidal activity against Pseudomonas aeruginosa ATCC 9027 assessed as reduction in colony forming unit at 2.5 ug/ml measured at 4 hrs by time kill assay relative to control; type: functional; parameters: scale not given: the % may be the effect or the level left; settings: dose 2.5 µg/ml; procedure, shortened: as §1
Salmonella typhimurium = test: Antibacterial activity against Salmonella enterica ATCC 14028 assessed as concentration required to inhibit visible growth by CLSI protocol based serial microdilution method; type: functional, Salmonella enterica subsp. enterica serovar Typhimurium
Candida albicans [16] = test: Antifungal activity against Candida albicans CEMTC 34 assessed as fungal growth inhibition by CLSI protocol based serial microdilution method; type: functional
Procedure, shortened: (§2)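 Candida albicans grown in Sabouraud dextrose broth with two-fold serial compound dilutions from water stocks; final inoculum about 5 × 10⁵ CFU/mL. Incubated at 37 °C with orbital shaking (580 rpm). MIC is the lowest concentration preventing growth, by absorbance at 595 nm. MFC is the lowest concentration with no visible growth. Duplicates in two separate experiments.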

[17] = Cytotoxicity against MDCK cells assessed as cell death incubated for 48 hrs by MTT assay; type: cell-based, Canis lupus familiaris; settings: dog
Pseudomonas aeruginosa [18] = test: Bactericidal activity against Pseudomonas aeruginosa ATCC 9027 assessed as colony forming unit at 2.5 ug/ml measured at 8 hrs by time kill assay (reference value: 2.7 x 10^8 CFU/ml); type: functional; settings: dose 2.5 µg/ml; procedure, shortened: as §1
[19] = Selectivity index, ratio of CC50 for HEK293T cells assessed as reduction in cell viability measured after 24 hrs by MTT assay to MIC for Citrobacter freundii ATCC 8090 assessed as bacterial growth inhibition by CLSI protocol based serial microdilution method; type: toxicity; settings: human, read-out: Selectivity Index
Staphylococcus aureus [20] = test: Bactericidal activity against […] Staphylococcus aureus ATCC 25923 assessed as colony forming unit at 5 ug/ml measured at 2 hrs by time kill assay (reference value: 10^6 CFU/ml); type: functional; settings: dose 5 µg/ml
Procedure, shortened: (§3)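 S. aureus overnight culture was adjusted in MHB to ~8 × 10⁵ CFU/mL. Compound was added and the mixture incubated at 37 °C with shaking (580 rpm) for 22 h. Aliquots were plated for colony counts at 2, 4, 6, 8 and 22 h, with a quantification limit of 100 CFU/mL. Runs were done in triplicate.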

Staphylococcus aureus [21] = test: Antibacterial activity against methicillin-resistant Staphylococcus aureus CEMTC 1732 assessed as concentration required to inhibit visible growth by CLSI protocol based serial microdilution method; type: functional
Pseudomonas aeruginosa [22] = test: Bactericidal activity against Pseudomonas aeruginosa ATCC 9027 assessed as reduction in colony forming unit at 2.5 ug/ml measured at 8 hrs by time kill assay relative to control; type: functional; parameters: scale not given: the % may be the effect or the level left; settings: dose 2.5 µg/ml; procedure, shortened: as §1
Staphylococcus aureus [23] = test: Bactericidal activity against […] Staphylococcus aureus ATCC 25923 assessed as colony forming unit at 5 ug/ml measured at 4 hrs by time kill assay (reference value: 7.8 x 10^6 CFU/ml); type: functional; settings: dose 5 µg/ml; procedure, shortened: as §3
Staphylococcus aureus [24] = test: Bactericidal activity against […] Staphylococcus aureus ATCC 25923 assessed as colony forming unit at 1.25 ug/ml measured at 6 hrs by time kill assay (reference value: 1.2 x 10^6 CFU/ml); type: functional; settings: dose 1.25 µg/ml; procedure, shortened: as §3
[25] = Selectivity index, ratio of CC50 for HEK293T cells assessed as reduction in cell viability measured after 24 hrs by MTT assay to MIC for Enterococcus faecalis ATCC 51299 assessed as bacterial growth inhibition by CLSI protocol based serial microdilution method; type: toxicity; settings: human, read-out: Selectivity Index
Staphylococcus aureus [26] = test: Antibacterial activity against methicillin-resistant Staphylococcus aureus CEMTC 1695 assessed as bacterial growth inhibition by CLSI protocol based serial microdilution method; type: functional
Candida albicans [27] = test: Antifungal activity against Candida albicans CEMTC 34 assessed as concentration required to inhibit visible growth by CLSI protocol based serial microdilution method; type: functional; procedure, shortened: as §2

SMILES | Activity (Pseudomonas aeruginosa [1]) [CFU/ml] | Activity (Pseudomonas aeruginosa [2]) | Activity (Pseudomonas aeruginosa [3]) | Activity (Pseudomonas aeruginosa [4]) | Activity (Pseudomonas aeruginosa [5]) [CFU/ml] | MIC (Enterococcus faecalis) [µg/mL] | Activity (Pseudomonas aeruginosa [6]) [CFU/ml] | Activity (Pseudomonas aeruginosa [7]) | selectivity ratio at 24 h [8] | MBC (Staphylococcus aureus [9]) [µg/mL] | MBC (Staphylococcus aureus [10]) [µg/mL] | Activity (Pseudomonas aeruginosa [11]) [CFU/ml] | selectivity ratio at 24 h [12] | Activity (Pseudomonas aeruginosa [13]) [CFU/ml] | Activity (Pseudomonas aeruginosa [14]) | Activity (Pseudomonas aeruginosa [15]) | MBC (Salmonella typhimurium) [µg/mL] | MIC (Candida albicans [16]) [µg/mL] | CC50 at 48 h [17] [µg/mL] | Activity (Pseudomonas aeruginosa [18]) [CFU/ml] | further results
CCCCCCCCCCCC[N+]12CC[N+](CCC[N+]34CC[N+](CCCCCCCCCCCC)(CC3)CC4)(CC1)CC2 | <100 | >=99.9% | >=99.9% | >=99.9% | <100 | 1.6 | <100 | >=99.9% | < 1 | 1 | 1 | <100 | 22 | <100 | >=99.9% | >=99.9% | 3.1 | 3.1 | 12.8 | <100 | selectivity ratio at 24 h [19]: 4; Activity (Staphylococcus aureus [20]): <100 CFU/ml; MBC (Staphylococcus aureus [21]): 1 µg/mL; Activity (Pseudomonas aeruginosa [22]): >=99.9%; Activity (Staphylococcus aureus [23]): <100 CFU/ml; Activity (Staphylococcus aureus [24]): <100 CFU/ml; selectivity ratio at 24 h [25]: 4; MIC (Staphylococcus aureus [26]): 1 µg/mL; MFC (Candida albicans [27]): 6.3 µg/mL
CCCCCCCCCCCC[N+]12CC[N+](Cc3ccccc3C[N+]34CC[N+](CCCCCCCCCCCC)(CC3)CC4)(CC1)CC2 | <100 | >=99.9% | >=99.9% | >=99.9% | <100 | 0.8 | <100 | >=99.9% | < 1 | 1 | 1 | <100 | 7 | <100 | >=99.9% | >=99.9% | 3.1 | 3.1 | 1.9 | 300 | selectivity ratio at 24 h [19]: 3; Activity (Staphylococcus aureus [20]): <100 CFU/ml; MBC (Staphylococcus aureus [21]): 1 µg/mL; Activity (Pseudomonas aeruginosa [22]): >=99.9%; Activity (Staphylococcus aureus [23]): <100 CFU/ml; Activity (Staphylococcus aureus [24]): <100 CFU/ml; selectivity ratio at 24 h [25]: 5; MIC (Staphylococcus aureus [26]): 1 µg/mL; MFC (Candida albicans [27]): 6.3 µg/mL
